Mdm2 ligase inh = inhibitors of human Mdm2 E3 ubiquitin ligase | Q00987 | cell-based MDM2 ubiquitination luciferase reporter, 2 h; 0 = plate control, 100 = twice control, blank-subtracted | actives 0.11% (n = 210,000) | signal enhancement, % at 5 µM;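 active = signal enhancement of 30% or more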;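 also: luminescence tracks abundance of the self-degrading MDM2-luciferase fusion protein; higher signal means inhibition of MDM2 E3 ligase activity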
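Timing – 2 h compound exposure at 37 °C · Assay system – mammalian cells stably expressing self-ubiquitinating, self-degrading MDM2 E3–luciferase fusion · Amount – 2000 cells seeded into each well · Measure – % luminescence enhancement versus blank-corrected plate control mean · Measured by – SteadyLite luminescence, 15 min reagent step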
KCC2 mod = modulates chloride dependent transport by human KCC2; Q9H2X9; KCC2 cells, thallium flux FluoZin-2 fluorescence; B-score of Tl+ flux slope (higher = more flux/activation; lower = inhibition) at 10 µM; actives 2.2% (n = 190,000); AID 1456;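 active = thallium flux slope and its plate-corrected score both differing from the plate sample mean at a set confidence after two filtering rounds, in either direction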;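 also: slope of fluorescence scaled to starting intensity during 10 to 20 s after thallium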
ROMK primary = modulators of human ROMK potassium channel; B-score at 10 µM; actives 2% (n = 130,000); P48048; Tet-inducible ROMK, thallium flux fluorescence; actives lie on both sides; AID 1918;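 active = signal ratio slope over the read window, or its plate-corrected B-score, at least 3 SD from the plate mean, either direction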;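 also: B-score of the F/F0 ratio slope over 7 to 12 s after thallium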
PKD1 inh = inhibitors of human PKD1 kinase; PKD1 kinase fluorescence polarization assay; inhibition, % (test concentration not listed); actives 0.056% (n = 200,000); in the data active = inhibition above about 50%
Target sequence (Q15139 whole entry, looked up): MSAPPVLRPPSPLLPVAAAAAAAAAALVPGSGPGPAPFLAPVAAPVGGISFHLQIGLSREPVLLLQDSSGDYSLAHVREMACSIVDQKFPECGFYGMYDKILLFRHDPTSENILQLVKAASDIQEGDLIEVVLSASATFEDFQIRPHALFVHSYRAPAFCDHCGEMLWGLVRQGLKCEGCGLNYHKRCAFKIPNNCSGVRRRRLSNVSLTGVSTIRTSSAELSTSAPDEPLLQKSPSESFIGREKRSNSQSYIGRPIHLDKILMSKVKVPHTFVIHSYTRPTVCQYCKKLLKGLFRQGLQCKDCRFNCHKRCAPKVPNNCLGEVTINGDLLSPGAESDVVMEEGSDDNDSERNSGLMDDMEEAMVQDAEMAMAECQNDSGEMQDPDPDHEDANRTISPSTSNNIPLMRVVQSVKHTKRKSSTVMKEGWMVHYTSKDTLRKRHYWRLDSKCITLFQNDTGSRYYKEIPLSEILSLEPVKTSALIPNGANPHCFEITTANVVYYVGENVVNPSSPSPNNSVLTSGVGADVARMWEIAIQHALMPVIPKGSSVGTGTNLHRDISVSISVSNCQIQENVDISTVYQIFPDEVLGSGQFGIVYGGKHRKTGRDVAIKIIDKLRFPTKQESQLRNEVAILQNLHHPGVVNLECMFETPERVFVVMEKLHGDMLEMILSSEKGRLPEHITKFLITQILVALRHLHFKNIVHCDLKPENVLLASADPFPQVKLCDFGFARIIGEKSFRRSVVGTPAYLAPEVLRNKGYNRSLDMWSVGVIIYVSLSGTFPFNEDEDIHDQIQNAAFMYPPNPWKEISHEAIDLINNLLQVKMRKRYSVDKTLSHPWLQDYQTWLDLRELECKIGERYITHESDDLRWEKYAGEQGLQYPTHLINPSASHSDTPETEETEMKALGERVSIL
Calpain2 inh = calpain II (pig) inhibition | purified calpain II, fluorogenic peptide substrate, 30 min | inhibition, % at 16 µM | actives 0.37% (n = 220,000) | AID 1236;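 active = inhibition above about 50%, limit read from the data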
Arbovirus anti = arbovirus infection inhibition; inhibition, % at 10 µM; arbovirus infection cell-based antiviral screen; AID 1251; actives 0.37% (n = 200,000); in the data active = inhibition above about 30%
KCC2 sec1 = KCC2 (human) modulation, secondary assay. shares compounds with KCC2 mod. HEK293-KCC2, thallium flux, FluoZin2 fluorescence; active compounds read high. normalised thallium flux (F/F0 slope) at 10 µM. actives 15% (n = 3,700). AID 1713;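 active = thallium flux slope above the same plate's solvent-only control mean plus 3 SD; inconclusive = the two replicate wells disagree; inactive = no significant difference from solvent-only control wells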
KCC2 bumet counter = bumetanide-insensitive thallium flux in KCC2 cells with ouabain, counter-screen | shares compounds with KCC2 mod | HEK293-KCC2 + bumetanide/ouabain, thallium flux FluoZin2; active compounds read high | normalized thallium flux at 10 µM | actives 49% (n = 3,700) | AID 1714;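 active = thallium entry rate above the same plate's blocked-transporter control wells by more than 3 SD; inconclusive = the two repeat wells disagree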;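 also: raw slope of fluorescence over initial fluorescence between 10 and 20 s after thallium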
KCC2 sec2 = confirmation of human KCC2 transport modulators; shares compounds with KCC2 mod; HEK293-KCC2, thallium flux FluoZin2 fluorescence; actives lie on both sides; F/F0 rise rate, 10–20 s post-thallium; normalized thallium flux at 10 µM; actives 23% (n = 3,700); AID 1715;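 active = thallium flux slope more than 3 SD above or below the plate's solvent-only control mean, mostly below; inconclusive = the two repeat wells disagreed; inactive = no significant shift from solvent-only controls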;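 also: raw slope with 0.1% DMSO as baseline and bumetanide as block control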
HEK counter1 = parental HEK flux effect, counter-screen; thallium flux rate (normalised fluorescence) at 10 µM; AID 1716; actives 46% (n = 3,700); HEK293 parental cells, thallium flux FluoZin2, ouabain; baseline-ratio fluorescence slope, 10–20 s after thallium; shares compounds with KCC2 mod;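 active = thallium flux rate significantly above the same plate's solvent-only control wells, beyond their mean plus 3 SD; inconclusive = the two replicate wells gave conflicting results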
KCC2 retest ouab = modulates human KCC2 on retest with ouabain; shares compounds with KCC2 mod; HEK293-KCC2, thallium flux FluoZin2 fluorescence; bidirectional: low = inhibitor, high = activator; raw Tl+ flux slope (below DMSO = inhibition, above = activation) at 10 µM; actives 48% (n = 3,700); AID 1717;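 active = thallium flux slope beyond 3 SD from same-plate DMSO control mean in most replicates, usually higher, sometimes lower; inconclusive = repeat tests gave conflicting results; inactive = no significant difference from controls in most replicates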;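 also: slope of initial-normalized fluorescence between seconds 10 and 20 after thallium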
HEK293 Tl flux2 = parental HEK flux effect, counter-screen 2; shares compounds with KCC2 mod; HEK293 parental, thallium flux FluoZin-2 fluorescence slope; thallium flux slope at 10 µM; actives 33% (n = 3,700);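 active = thallium flux slope above the same plate's solvent-control mean plus 3 SD in both duplicate wells; inconclusive = duplicate wells that disagreed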;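 also: run without ouabain in cells lacking the KCC2 cotransporter; slope of fluorescence scaled to its starting value between 10 and 20 s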
Active calls of the source: *; i = inactive; ? = inconclusive; . = no result shown. This is a sample that favours compounds with a hit; in the whole collection about 3.7% have one here.

SMILES	Mdm2 ligase inh	KCC2 mod	ROMK primary	PKD1 inh	Calpain2 inh	Arbovirus anti	KCC2 sec1	KCC2 bumet counter	KCC2 sec2	HEK counter1	KCC2 retest ouab	HEK293 Tl flux2
Cc1cccc(C(=O)NNC(=O)c2ccc(-c3ccccc3)cc2)c1	-12	.	.	1	-34	-3	.	.	.	.	.	.
O=C(Nc1nnc(SCc2cccc3ccccc23)s1)C1COc2ccccc2O1 (stereo unspecified)	-7	-0.36	.	-3	-37	20	.	.	.	.	.	.
CCOc1ccccc1N1C(=O)CC(Sc2n[nH]c(-c3ccccc3)n2)C1=O (stereo unspecified)	-6	-0.87	-0.9	-2	-23	-4	.	.	.	.	.	.
COc1ccc(C(C)=O)cc1COc1nc(C)nc2ccccc12	-16	-0.62	-1.1	-7	0	2	.	.	.	.	.	.
C=CCc1cccc2cc(C(=O)O)c(=O)oc12	-1	-0.78	-0.043	7	-9	4	.	.	.	.	.	.
CC(=O)NC1=NN(C(C)=O)C2(S1)C(=O)N(C(C)C)c1ccc(C)cc12 (stereo unspecified)	5	.	0.05	-3	-12	4	0.0067	0.0049	0.029	0.0082	0.019	0.011
CCSc1oc(-c2ccco2)nc1S(=O)(=O)c1ccccc1	-19	6.5*	.	-8	-18	1	0.0097	0.0049	0.034	0.0041	0.02	0.012
Cc1c(N=C2Nc3cccc4cccc2c34)c(=O)n(-c2ccccc2)n1C	1	-2.9*	.	3	-12	-4	?	0.0051	0.026*	0.0084	0.016*	0.0098
O=C(c1nn2c(C(F)(F)F)cc(-c3ccco3)nc2c1Br)N1CCCc2ccccc21	-10	.	-0.56	-6	-86	-4	?	0.0047	0.025*	0.0075	?	0.011
N=C1C(c2nc3ccccc3s2)=C(O)CN1Cc1ccco1	2	3.6*	.	2	-32	-10	0.0062	?	0.029	0.0075	0.018	0.011
CCCCC1CC(/C(C)=N/NC(N)=O)OC1=O (stereo unspecified)	0	0.025	.	0	0	7	.	.	.	.	.	.
CCc1nnc(NC(=O)C2CCC(CNc3c(N4CCC(C)CC4)c(=O)c3=O)CC2)s1 (stereo unspecified)	-2	-0.0088	0.78	.	7	.	.	.	.	.	.	.
Cn1c(SCc2ccccc2Cl)nc2ccccc21	-10	-4.3*	-1	3	39	0	?	?	0.024*	0.0072	0.014*	0.01
CCn1ncc(/C=N\NC(=O)c2ccc3c(c2)c(C)c(C)n3Cc2ccccc2)c1C	-8	-0.22	0.92	2	-170	-6	.	.	.	.	.	.
CSc1nc(=S)cc(C)[nH]1	-12	16*	.	.	13	.	0.0078	0.018*	0.039*	0.022*	0.028*	0.023*
O=C(Nc1ccc2nc(-c3ccco3)c(-c3ccco3)nc2c1)NC1CC1	-16	-0.11	0.57	-3	-164	7	.	.	.	.	.	.
CCOC(=O)C1=C(C)NC(=O)NC1c1cc(C)sc1C (stereo unspecified)	-2	.	.	4	1	5	.	.	.	.	.	.
Cc1ccc(S(=O)(=O)NCC(=O)OCN2C(=O)c3ccccc3C2=O)cc1	-8	-0.79	0.31	-6	-7	5	0.0093	0.006	0.032	0.0072	0.019	0.011
Cc1cc(Cl)c(S(=O)(=O)NC(C)C)cc1OCC(N)=O	-4	1.1	0.7	-12	-8	4	.	.	.	.	.	.
Cc1ccc(SCCNC(=O)c2ccc(C)c(S(=O)(=O)Nc3ccccc3C)c2)cc1	-5	.	.	-3	13	-25	0.0082	?	0.027	0.0064	0.015*	0.01
COC(=O)c1ccc(CSc2ncnc3sc(C)c(C)c23)o1	-14	51*	-1.3	3	-10	-2	0.011*	0.1*	0.07*	0.064*	0.084*	0.05*
CCN1C(=O)/C(=C/c2ccc(C)o2)N(C)C1=S	-16	-0.21	.	5	4	3	.	.	.	.	.	.
Cc1ccc(/C=C2/C(=O)N=C(N)N2C)s1	-4	-0.55	-0.99	-11	-8	6	.	.	.	.	.	.
CCOC(=O)C1=C(Cc2ccc(OC)cc2)C(=O)c2ccccc2C1=O	0	6.6*	.	-4	25	-46	0.0076	0.0082*	0.03	0.011*	0.018	?
Cc1ccccc1C(=O)Nc1nnc(-c2ccc(F)cc2)o1	-16	7.3*	.	-1	15	-5	0.013*	0.024*	0.034	0.016*	0.029	?
SMILES	Mdm2 ligase inh	KCC2 mod	ROMK primary	PKD1 inh	Calpain2 inh	Arbovirus anti	KCC2 sec1	KCC2 bumet counter	KCC2 sec2	HEK counter1	KCC2 retest ouab	HEK293 Tl flux2
COc1ccc(-c2nn(C)c(=O)c3ccccc23)cc1NS(C)(=O)=O	-1	.	0.78	-10	-20	-6	0.0078	0.0057	0.03	0.0065	0.019	0.0093
COc1ccc(C)cc1NC(=O)CN(c1ccccc1F)S(C)(=O)=O	14	.	0.5	13	-14	-4	0.0081	0.0058	0.03	0.007	0.02	0.009
CN(CCCNC(=O)CSc1cc(=O)n(C)c2ccc(Cl)cc12)Cc1ccccc1	18	-0.029	.	-1	-36	-22	.	.	.	.	.	.
CC(=O)c1cccc(NC(=O)COC(=O)COc2c(Cl)cc(Cl)c3ccc(C)nc23)c1	-11	4.6*	.	10	-12	-3	0.01	0.019*	0.032	0.013*	0.025	0.011*
Cn1c(-c2ccc3nc(N)sc3c2)nc2cc(N)ccc21	-10	.	1.8	-1	i	-3	?	?	0.031	0.0082	0.019	0.01
CC(C)C(=O)Nc1ncc(Cc2ccc(Cl)cc2)s1	-1	-0.01	1.5	0	47	-12	.	.	.	.	.	.
CCCCOc1ccc(CSCCNC(=S)Nc2ccccc2)cc1	-12	-0.54	.	2	3	3	.	.	.	.	.	.
NC(=O)CSc1nc2c(c(=O)n1-c1ccccc1)C1(CCCCC1)Cc1ccccc1-2	18	0.58	-0.056	-1	17	3	.	.	.	.	.	.
Cc1ccc(/C=c2\s/c(=C(/C#N)C(=O)N3CCCC3)n(Cc3ccco3)c2=O)s1	-13	8.2*	.	3	-251	-13	0.018	0.0048	0.025*	0.007	0.014	0.0099
